Results taken from ChEMBL document CHEMBL3352144, “Cytotoxic Spliceostatins from Burkholderia sp. and Their Semisynthetic Analogues” (J Nat Prod, 2014).

Tests used:
NCI-N87 = assay: Cytotoxicity against human NCI-N87 cells after 4 days by MTS/cell proliferation assay; format: functional, cell-based; details: NCI-N87, 96 h
Outline: (§1)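 Cells seeded in 96-well plates and dosed next day with 10 concentrations in 3-fold serial dilution, in duplicate. Incubated 4 days at 37 °C/5% CO2. Viability read by MTS or CellTiter-Glo luminescence. IC50 from four-parameter logistic fit.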

BT-474 = assay: Cytotoxicity against human BT474 cells after 4 days by MTS/cell proliferation assay; format: functional, cell-based; details: BT-474, 96 h; outline: as §1
MDA-MB-468 = assay: Cytotoxicity against human MDA-MB-468 cells after 4 days by MTS/cell proliferation assay; format: functional, cell-based; details: MDA-MB-468, 96 h; outline: as §1
[1] = 1-Octanol-buffer partition coefficient, log D of the compound at pH 7.4 by shake flask method; format: physicochemical
Outline: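 Shake-flask partition: 10 mM DMSO stock added to 1-octanol/pH 7.4 phosphate buffer (1:1, mutually presaturated), mixed 15 min at room temperature, centrifuged 1006g 10 min to split phases. Each phase was sampled, diluted and quantified by LC-MS/MS. Run in duplicate, typical CV ~20%.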

NCI-H1975 = assay: Cytotoxicity against human NCI-H1975 cells after 4 days by MTS/cell proliferation assay; format: functional, cell-based; details: NCI-H1975, 96 h; outline: as §1
[2] = Cytotoxicity against human MDA-MB-DYT2 cells after 4 days by MTS/cell proliferation assay; format: functional, cell-based; details: 96 h; outline: as §1

SMILES | IC50 (NCI-N87) [nM] | IC50 (BT-474) [nM] | IC50 (MDA-MB-468) [nM] | logD [1] | IC50 (NCI-H1975) [nM] | IC50 [2] [nM]
CC(=O)O[C@@H](C)/C=C\C(=O)N[C@@H]1C[C@H](C)[C@H](C/C=C(C)/C=C/[C@@H]2C[C@](O)(CCl)C[C@@H](CC(=O)O)O2)O[C@@H]1C | 0.641 | 1.85 | 1.35 |  |  | 
CC(=O)O[C@@H](C)/C=C\C(=O)N[C@@H]1C[C@H](C)[C@H](C/C=C(C)/C=C/[C@@H]2C[C@]3(CO3)C[C@@H](CC(=O)O)O2)O[C@@H]1C | 2 | 4.8 | 3.4 | 0.077 | 3.6 | 9.1
C=C1C[C@@H](CC(=O)O)O[C@H](/C=C/C(C)=C/C[C@@H]2O[C@H](C)[C@H](NC(=O)/C=C\[C@H](C)OC(C)=O)C[C@@H]2C)C1 |  |  |  |  | 30 | 
C=C1C[C@@H](CC(=O)O)O[C@H](/C=C/C(C)=C/C[C@@H]2O[C@H](C)[C@H](NC(=O)/C=C\[C@H](C)OC(C)=O)C[C@@H]2C)[C@H]1O |  |  |  |  | 950 | 
CC(=O)O[C@@H](C)/C=C\C(=O)N[C@@H]1C[C@H](C)[C@H](C/C=C(C)/C=C/[C@@H]2CC(C)=CC(=O)O2)O[C@@H]1C | 3.67 | 3.72 | 1.56 |  |  | 4.16
CC(=O)O[C@@H](C)/C=C\C(=O)N[C@@H]1C[C@H](C)[C@H](C/C=C(C)/C=C/C(=O)O)O[C@@H]1C | > 100 | > 100 |  |  |  | > 100
CC(=O)O[C@@H](C)/C=C\C(=O)N[C@@H]1C[C@H](C)[C@H](C/C=C(C)/C=C/[C@@H]2C[C@](O)(CCl)C[C@@H](CC(=O)OC[C@@]3(O)[C@H](O)[C@@H](/C=C/C(C)=C/C[C@@H]4O[C@H](C)[C@H](NC(=O)/C=C\[C@H](C)OC(C)=O)C[C@@H]4C)O[C@](C)(O)[C@@H]3O)O2)O[C@@H]1C | 1.86 | 3.82 |  |  |  | 3.07
CC(=O)O[C@@H](C)/C=C\C(=O)N[C@@H]1C[C@H](C)[C@H](C/C=C(C)/C=C/[C@H]2O[C@@H]3CC(=O)O[C@@](CCl)(C3)[C@@H]2O)O[C@@H]1C | > 100 |  | > 100 |  |  | > 100
COC(=O)C[C@@H]1C[C@@]2(CO2)[C@H](O)[C@@H](/C=C/C(C)=C/C[C@@H]2O[C@H](C)[C@H](NC(=O)/C=C\[C@H](C)OC(C)=O)C[C@@H]2C)O1 | 0.78 | 0.88 |  | 2.23 |  | 1.25
CCCNC(=O)C[C@@H]1C[C@@]2(CO2)C[C@@H](/C=C/C(C)=C/C[C@@H]2O[C@H](C)[C@H](NC(=O)/C=C\[C@H](C)OC(C)=O)C[C@@H]2C)O1 | 6 | 2.5 | 1.7 | 3.72 | 2.4 | 
CCCNC(=O)C[C@@H]1C[C@@]2(CO2)[C@H](O)[C@@H](/C=C/C(C)=C/C[C@@H]2O[C@H](C)[C@H](NC(=O)/C=C\[C@H](C)OC(C)=O)C[C@@H]2C)O1 | 0.64 | 0.19 | 0.11 | 2.21 | 0.28 | 0.29
CC(=O)O[C@H]1C(=O)[C@@]2(C)[C@H]([C@H](OC(=O)c3ccccc3)[C@]3(O)C[C@H](OC(=O)[C@H](O)[C@@H](NC(=O)c4ccccc4)c4ccccc4)C(C)=C1C3(C)C)[C@]1(OC(C)=O)CO[C@@H]1C[C@@H]2O [PACLITAXEL] | 7.53 | 8.36 | 7.17 |  | 7.94 | 6.08
CC(=O)O[C@@H](C)/C=C\C(=O)N[C@@H]1C[C@H](C)[C@H](C/C=C(C)/C=C/[C@H]2O[C@H](CC(=O)O)C[C@@]3(CO3)[C@@H]2O)O[C@@H]1C [THAILANSTATIN A] | 59 | 145 | 142 | -0.658 | 320 | 161
CC(=O)O[C@@H](C)/C=C\C(=O)N[C@@H]1C[C@H](C)[C@H](C/C=C(C)/C=C/[C@H]2O[C@H](CC(=O)O)C[C@@](O)(CCl)[C@@H]2O)O[C@@H]1C [THAILANSTATIN B] | > 100 | > 100 | > 100 |  |  | 
